Source: ChEMBL document CHEMBL4152379, “Discovery of Pyrrolidine Sulfonamides as Selective and Orally Bioavailable Antagonists of Transient Receptor Potential Vanilloid-4 (TRPV4)” (J Med Chem, 2018)
≈ marks a conversion by molar mass, not a printed value.

Columns and labels:
[1] = target: Transient receptor potential cation channel subfamily M member 2 (Homo sapiens, UniProt O94759); assay: Inhibition of TRPM2 (unknown origin)
[2] = target: T1, Short transient receptor potential channel 3 (Homo sapiens, UniProt Q13507); assay: Inhibition of TRPC3 (unknown origin)
T1 sequence (Q13507 whole entry): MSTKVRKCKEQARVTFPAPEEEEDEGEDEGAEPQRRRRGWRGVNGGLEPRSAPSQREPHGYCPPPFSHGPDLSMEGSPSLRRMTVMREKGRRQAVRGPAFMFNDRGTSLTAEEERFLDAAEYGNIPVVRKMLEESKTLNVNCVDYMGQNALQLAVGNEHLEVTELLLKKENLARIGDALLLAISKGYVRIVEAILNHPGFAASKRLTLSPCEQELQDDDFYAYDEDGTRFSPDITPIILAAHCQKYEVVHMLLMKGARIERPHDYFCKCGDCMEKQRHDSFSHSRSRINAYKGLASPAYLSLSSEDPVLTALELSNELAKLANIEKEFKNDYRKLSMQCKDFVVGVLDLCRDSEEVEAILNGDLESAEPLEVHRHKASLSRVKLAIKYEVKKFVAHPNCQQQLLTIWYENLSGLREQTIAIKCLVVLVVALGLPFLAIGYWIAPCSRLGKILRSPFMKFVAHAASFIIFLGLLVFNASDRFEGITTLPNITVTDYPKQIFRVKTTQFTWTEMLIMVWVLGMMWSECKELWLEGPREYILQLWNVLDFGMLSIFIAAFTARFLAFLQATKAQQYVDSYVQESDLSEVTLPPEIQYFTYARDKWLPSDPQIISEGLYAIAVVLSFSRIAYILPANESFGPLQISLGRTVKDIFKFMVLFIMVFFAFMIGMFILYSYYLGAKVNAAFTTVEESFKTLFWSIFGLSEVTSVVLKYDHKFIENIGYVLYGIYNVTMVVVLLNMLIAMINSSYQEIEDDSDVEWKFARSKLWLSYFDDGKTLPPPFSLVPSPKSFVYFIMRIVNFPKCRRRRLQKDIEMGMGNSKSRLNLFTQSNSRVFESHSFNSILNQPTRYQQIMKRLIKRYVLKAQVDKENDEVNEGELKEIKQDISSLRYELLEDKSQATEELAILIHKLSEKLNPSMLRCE

[3] = target: Transient receptor potential cation channel subfamily M member 4 (Homo sapiens, UniProt Q8TD43); assay: Inhibition of TRPM4 (unknown origin)
Sequence of Transient receptor potential cation channel subfamily M member 4 (Q8TD43 whole entry): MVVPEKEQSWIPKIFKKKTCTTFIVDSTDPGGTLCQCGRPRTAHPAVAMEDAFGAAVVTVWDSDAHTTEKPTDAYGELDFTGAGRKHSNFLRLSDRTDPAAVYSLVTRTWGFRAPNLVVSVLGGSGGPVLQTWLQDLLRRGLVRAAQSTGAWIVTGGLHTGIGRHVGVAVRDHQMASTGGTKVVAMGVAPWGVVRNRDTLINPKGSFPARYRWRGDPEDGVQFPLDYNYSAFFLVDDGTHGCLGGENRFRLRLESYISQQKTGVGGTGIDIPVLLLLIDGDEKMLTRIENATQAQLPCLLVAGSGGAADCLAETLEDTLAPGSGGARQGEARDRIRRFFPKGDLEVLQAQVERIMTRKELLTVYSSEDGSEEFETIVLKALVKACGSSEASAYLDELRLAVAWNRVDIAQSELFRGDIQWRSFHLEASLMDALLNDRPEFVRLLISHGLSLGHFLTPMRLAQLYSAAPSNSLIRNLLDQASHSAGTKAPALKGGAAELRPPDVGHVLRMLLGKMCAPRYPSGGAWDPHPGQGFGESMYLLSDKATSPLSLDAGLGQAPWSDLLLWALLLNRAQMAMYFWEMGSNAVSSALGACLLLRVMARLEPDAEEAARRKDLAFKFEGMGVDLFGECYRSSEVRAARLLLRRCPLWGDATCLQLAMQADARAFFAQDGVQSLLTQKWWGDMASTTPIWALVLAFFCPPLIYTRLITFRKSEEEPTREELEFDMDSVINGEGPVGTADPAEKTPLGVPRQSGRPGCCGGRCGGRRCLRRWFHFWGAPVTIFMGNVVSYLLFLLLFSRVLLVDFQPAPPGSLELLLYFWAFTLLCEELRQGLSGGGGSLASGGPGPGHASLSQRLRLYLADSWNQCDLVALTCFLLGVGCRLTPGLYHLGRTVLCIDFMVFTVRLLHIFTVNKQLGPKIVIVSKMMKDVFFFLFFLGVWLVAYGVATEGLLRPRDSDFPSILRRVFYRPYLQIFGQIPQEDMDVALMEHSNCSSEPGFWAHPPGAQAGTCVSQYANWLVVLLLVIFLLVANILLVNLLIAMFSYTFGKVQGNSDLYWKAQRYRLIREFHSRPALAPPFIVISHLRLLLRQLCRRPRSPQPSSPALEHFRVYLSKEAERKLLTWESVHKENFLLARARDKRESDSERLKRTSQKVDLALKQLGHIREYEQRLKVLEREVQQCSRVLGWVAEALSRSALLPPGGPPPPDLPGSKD

[4] = Aqueous solubility of the compound; format: physicochemical; conditions: buffer
[5] = target: T2, Short transient receptor potential channel 6 (Homo sapiens, UniProt Q9Y210); assay: Inhibition of TRPC6 (unknown origin)
T2 sequence (Q9Y210 whole entry): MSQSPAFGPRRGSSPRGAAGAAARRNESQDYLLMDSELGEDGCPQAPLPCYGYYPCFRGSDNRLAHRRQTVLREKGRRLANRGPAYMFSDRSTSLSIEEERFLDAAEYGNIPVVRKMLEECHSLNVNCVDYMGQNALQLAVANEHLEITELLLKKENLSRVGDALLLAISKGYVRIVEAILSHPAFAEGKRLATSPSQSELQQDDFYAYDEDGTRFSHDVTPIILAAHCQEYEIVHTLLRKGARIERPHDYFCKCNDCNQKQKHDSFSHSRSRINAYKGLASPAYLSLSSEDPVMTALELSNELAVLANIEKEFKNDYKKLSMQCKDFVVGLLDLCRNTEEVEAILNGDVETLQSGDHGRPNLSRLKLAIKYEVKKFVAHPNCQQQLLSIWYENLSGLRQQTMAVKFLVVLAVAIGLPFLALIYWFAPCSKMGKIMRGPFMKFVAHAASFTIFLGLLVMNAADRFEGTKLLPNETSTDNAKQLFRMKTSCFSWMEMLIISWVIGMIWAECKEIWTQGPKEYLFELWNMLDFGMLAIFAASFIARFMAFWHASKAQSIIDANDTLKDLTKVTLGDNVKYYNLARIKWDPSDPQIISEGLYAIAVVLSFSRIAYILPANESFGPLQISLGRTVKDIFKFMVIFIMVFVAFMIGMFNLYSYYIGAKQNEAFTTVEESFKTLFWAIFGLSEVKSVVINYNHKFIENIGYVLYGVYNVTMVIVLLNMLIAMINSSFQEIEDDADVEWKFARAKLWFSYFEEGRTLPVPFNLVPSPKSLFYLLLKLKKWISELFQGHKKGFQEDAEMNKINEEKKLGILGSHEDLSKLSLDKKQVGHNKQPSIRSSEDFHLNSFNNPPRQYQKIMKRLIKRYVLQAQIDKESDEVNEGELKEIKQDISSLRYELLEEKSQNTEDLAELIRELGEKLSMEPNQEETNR

[6] = target: Transient receptor potential cation channel subfamily M member 8 (Homo sapiens, UniProt Q7Z2W7); assay: Inhibition of TRPM8 (unknown origin)
Sequence of Transient receptor potential cation channel subfamily M member 8 (Q7Z2W7 whole entry): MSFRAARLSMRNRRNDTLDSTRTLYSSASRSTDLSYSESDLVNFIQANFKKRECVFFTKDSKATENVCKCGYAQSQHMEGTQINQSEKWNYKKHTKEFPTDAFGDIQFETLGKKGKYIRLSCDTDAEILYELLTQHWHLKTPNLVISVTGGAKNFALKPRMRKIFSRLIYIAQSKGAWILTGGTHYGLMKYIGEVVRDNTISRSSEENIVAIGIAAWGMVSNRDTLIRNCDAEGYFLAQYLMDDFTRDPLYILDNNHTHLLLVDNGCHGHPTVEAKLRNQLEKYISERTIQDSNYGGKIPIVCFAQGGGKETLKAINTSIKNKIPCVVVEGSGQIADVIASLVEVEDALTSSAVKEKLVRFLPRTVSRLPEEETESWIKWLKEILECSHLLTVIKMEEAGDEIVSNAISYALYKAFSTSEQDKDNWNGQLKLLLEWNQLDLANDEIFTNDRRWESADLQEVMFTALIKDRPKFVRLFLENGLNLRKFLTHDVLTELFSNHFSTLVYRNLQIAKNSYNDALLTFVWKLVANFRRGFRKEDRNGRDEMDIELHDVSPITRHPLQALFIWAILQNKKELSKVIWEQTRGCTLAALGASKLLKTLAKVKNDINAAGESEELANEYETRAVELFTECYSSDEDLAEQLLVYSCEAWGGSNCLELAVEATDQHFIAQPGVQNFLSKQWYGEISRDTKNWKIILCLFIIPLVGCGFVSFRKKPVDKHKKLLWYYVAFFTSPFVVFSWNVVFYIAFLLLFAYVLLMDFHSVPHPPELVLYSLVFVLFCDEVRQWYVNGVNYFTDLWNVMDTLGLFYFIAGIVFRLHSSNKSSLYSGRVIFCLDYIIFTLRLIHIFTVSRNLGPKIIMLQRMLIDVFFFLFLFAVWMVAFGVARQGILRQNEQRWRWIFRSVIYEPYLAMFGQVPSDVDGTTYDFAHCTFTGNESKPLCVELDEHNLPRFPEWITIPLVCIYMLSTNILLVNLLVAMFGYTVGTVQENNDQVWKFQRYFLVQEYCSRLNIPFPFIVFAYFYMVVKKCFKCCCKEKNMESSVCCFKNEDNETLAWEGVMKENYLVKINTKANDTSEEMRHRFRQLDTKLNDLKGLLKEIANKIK

[7] = Lipophilicity, log D of the compound by chromatography; format: physicochemical
[8] = MRT in iv dosed Sprague-Dawley rat; format: ADME, organism-based; conditions: in vivo
In short: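 Male Sprague-Dawley rats with femoral vein, femoral artery and gastric catheters; noncrossover design, 2 rats per route; cassette dosing of up to five compounds. i.v. target 1 mg/kg in 5% DMSO/20% Cavitron (pH 4), infused over 30 min. Oral gastric bolus target 2 mg/kg in 5% DMSO/6% Cavitron (pH 4). Plasma sampled to 24 h and measured by HPLC−MS/MS. Noncompartmental analysis; F from dose-normalized AUC(0−∞) relative to mean i.v. AUC.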

Sequence of Transient receptor potential cation channel subfamily M member 2 (O94759 whole entry): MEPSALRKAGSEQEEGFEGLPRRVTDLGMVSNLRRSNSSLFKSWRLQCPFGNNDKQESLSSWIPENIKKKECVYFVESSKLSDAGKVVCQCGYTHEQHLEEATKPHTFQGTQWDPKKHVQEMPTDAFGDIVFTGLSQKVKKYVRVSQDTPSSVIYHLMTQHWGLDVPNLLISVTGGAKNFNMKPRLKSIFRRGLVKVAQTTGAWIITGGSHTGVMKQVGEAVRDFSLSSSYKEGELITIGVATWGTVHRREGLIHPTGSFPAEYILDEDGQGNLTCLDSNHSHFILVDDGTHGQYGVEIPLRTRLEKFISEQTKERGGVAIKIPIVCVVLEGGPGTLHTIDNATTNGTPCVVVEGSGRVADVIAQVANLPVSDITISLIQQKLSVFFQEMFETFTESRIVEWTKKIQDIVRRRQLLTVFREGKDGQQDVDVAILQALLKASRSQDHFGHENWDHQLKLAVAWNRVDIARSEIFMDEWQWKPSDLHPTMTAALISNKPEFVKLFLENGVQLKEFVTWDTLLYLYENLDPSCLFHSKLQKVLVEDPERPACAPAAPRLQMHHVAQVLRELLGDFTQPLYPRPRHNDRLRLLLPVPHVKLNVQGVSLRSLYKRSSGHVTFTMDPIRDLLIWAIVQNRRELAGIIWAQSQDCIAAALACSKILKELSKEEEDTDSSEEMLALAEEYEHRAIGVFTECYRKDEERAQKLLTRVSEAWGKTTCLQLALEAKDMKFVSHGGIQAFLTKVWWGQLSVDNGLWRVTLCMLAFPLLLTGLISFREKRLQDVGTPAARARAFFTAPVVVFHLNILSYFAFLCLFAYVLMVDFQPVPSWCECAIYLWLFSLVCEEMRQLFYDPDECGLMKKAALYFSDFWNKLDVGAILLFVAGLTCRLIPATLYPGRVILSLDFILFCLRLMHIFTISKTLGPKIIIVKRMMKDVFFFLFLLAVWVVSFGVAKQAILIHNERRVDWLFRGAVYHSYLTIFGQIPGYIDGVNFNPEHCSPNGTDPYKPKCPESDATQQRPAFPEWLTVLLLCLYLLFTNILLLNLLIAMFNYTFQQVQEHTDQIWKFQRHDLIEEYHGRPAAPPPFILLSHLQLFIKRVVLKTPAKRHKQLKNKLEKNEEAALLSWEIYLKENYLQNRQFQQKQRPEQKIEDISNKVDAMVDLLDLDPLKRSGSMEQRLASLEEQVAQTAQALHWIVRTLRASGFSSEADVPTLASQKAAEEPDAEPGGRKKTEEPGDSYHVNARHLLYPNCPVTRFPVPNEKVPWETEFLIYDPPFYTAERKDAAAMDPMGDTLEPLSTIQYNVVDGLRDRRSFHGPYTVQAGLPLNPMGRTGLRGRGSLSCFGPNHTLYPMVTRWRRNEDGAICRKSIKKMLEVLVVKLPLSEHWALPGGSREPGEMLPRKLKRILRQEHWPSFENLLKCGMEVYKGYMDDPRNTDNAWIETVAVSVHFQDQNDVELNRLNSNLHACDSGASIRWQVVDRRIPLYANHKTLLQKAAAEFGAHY

IC50 [1]: > 10 µM
IC50 [2]: > 10 µM
solubility [4]: 360 µM (≈ 166 µg/mL)
IC50 [5]: > 10 µM
IC50 [6]: > 10 µM
chromatographic logD [7]: 4.6
MRT [8]: 54 min
SMILES: N#Cc1ccc(O[C@H]2CN(S(=O)(=O)c3ccc(Cl)cc3Cl)C[C@@]2(O)CO)cc1F
IC50 [3]: > 10 µM
